This note sets out measurements from ChEMBL document CHEMBL3399922, “3-Oxoisoxazole-2(3H)-carboxamides and isoxazol-3-yl carbamates: Resistance-breaking acetylcholinesterase inhibitors targeting the malaria mosquito, Anopheles gambiae” (Bioorg Med Chem, 2015).

For assay [1], the system named is Anopheles gambiae. The experiment in a line: Tarsal contact toxicity in Anopheles gambiae Akron (MRA-913) assessed as mortality measured at 24 hrs by filter paper assay. In kind it is functional. The method in brief: (§1)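 Non-blood-fed adult females, 3–5 days old, followed a modified 2006 WHO tube assay. Filter papers (15 × 12 cm) were treated with ethanolic carbamate and dried overnight. Mosquitoes were exposed 1 h, then given 10% sugar water, at 24 ± 1 °C and 75% RH; mortality was read at 24 h. G3 used 20-25/batch in triplicate and Akron 10-15 in duplicate. LC50 was from probit analysis of typically 5-8 concentrations.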

Assay [2] concerns Anopheles gambiae. The experiment in a line: Tarsal contact toxicity in Anopheles gambiae G3 (MRA-112) assessed as mortality measured at 24 hrs by filter paper assay. In kind it is functional. The method in brief: as §1
In assay [3] the test system is Anopheles gambiae. As to the kind of experiment: Tarsal contact toxicity in Anopheles gambiae G3 (MRA-112) assessed as mortality measured at 1000 ug/mL at 24 hrs by filter paper assay. In kind it is functional. The method in brief:
as §1

Assay [4] can be described thus: Inhibition of recombinant Anopheles gambiae AChE G119S mutant compound incubated for up to 60 mins at approximately 10 mins interval. On the set-up: unit not given here. The essentials:
(§2)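 Recombinant AgAChE enzymes were incubated with typically five inhibitor concentrations plus an inhibitor-free control. Residual activity v/v0 was read by Ellman assay against a time-matched control, at 23 ± 1°C, pH 7.7, 0.1% (v/v) DMSO. kobs is the slope of ln(v/v0) vs time, from at least two experiments. ki is the slope of kobs vs [I] in the linear, non-saturating range. Duplicate wells.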

Assay [5] in a line: Inhibition of recombinant wild-type Anopheles gambiae AChE compound incubated for up to 6 min at approximately 1 min interval. More on the design: unit not given here. The essentials:
as §2

The target of the next assay is Acetylcholinesterase (Homo sapiens, UniProt P22303). As to the kind of experiment: Inhibition of recombinant human AChE. More on the design: unit not given here.
Acetylcholinesterase, sequence (P22303 whole entry): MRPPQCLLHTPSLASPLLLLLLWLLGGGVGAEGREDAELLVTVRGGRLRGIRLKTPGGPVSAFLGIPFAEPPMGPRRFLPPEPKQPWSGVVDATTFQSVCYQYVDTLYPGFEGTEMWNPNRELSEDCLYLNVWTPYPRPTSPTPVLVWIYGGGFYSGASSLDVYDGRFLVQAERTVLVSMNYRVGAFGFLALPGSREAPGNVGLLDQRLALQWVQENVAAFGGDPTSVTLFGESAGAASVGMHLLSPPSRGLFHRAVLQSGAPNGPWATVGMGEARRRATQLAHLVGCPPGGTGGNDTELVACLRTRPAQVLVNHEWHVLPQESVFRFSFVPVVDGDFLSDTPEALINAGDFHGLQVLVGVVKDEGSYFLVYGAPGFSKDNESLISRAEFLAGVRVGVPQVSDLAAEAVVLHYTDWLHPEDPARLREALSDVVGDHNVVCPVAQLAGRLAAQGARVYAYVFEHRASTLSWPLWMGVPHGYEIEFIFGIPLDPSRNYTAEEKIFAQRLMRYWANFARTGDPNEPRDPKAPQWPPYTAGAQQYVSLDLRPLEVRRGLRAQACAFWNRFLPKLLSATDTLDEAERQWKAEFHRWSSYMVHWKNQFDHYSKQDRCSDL
The subject of assay [6] is Anopheles gambiae. The experiment in a line: Tarsal contact toxicity in Anopheles gambiae Akron (MRA-913) assessed as mortality measured at 1000 ug/mL at 24 hrs by filter paper assay. In kind it is functional. The essentials: as §1
The subject of assay [7] is Anopheles gambiae. The experiment in a line: Tarsal contact toxicity in Anopheles gambiae Akron (MRA-913) assessed as mortality measured at 200 ug/mL at 24 hrs by filter paper assay. In kind it is functional. The method in brief:
as §1

Values after ≈ are worked out from the molar mass of the structure shown. Some results are limits rather than exact numbers.

On to `CNC(=O)Oc1cccc(C(C)(C)C)c1`, for which the LC50 was above 5000 µg/mL in the assay on Anopheles gambiae [1] and 37 µg/mL (≈ 179 µM) in the assay on Anopheles gambiae [2].

`Cc1cc(OC(=O)N(C)C)no1`: in the assay with Anopheles gambiae [3], the mortality at 1000 µg/mL stood at 0%.

On to `CCC(C)n1cc(OC(=O)NC)cn1` (stereo not drawn), for which the 50% lethal concentration (LC50) came out at 81 µg/mL (≈ 411 µM) in the assay on Anopheles gambiae [1] and 96 µg/mL (≈ 487 µM) with Anopheles gambiae [2].

As to `Cc1cc(=O)n(C(=O)N(C)C)o1`, the mortality at 1000 µg/mL with Anopheles gambiae [3] worked out at 0%.

Consider `CN(C)C(=O)n1oc(C2CC2)cc1=O`, for which the LC50 in the assay on Anopheles gambiae [2] was 278 µg/mL (≈ 1420 µM). Moreover, the values for the Ki (in assay [4]; in assay [5]; at Acetylcholinesterase) were 0.2, 50.5 and 103, respectively. In the assay on Anopheles gambiae [6], the mortality at 1000 µg/mL turned out to be 10%.

Consider `CC(C)c1cc(=O)n(C(=O)N(C)C)o1`, for which the LC50 in the assay on Anopheles gambiae [1] turned out to be 182 µg/mL (≈ 918 µM); with Anopheles gambiae [2] it was 316 µg/mL (≈ 1590 µM).

On to `CN(C)C(=O)n1oc(C2CCC2)cc1=O`, for which the LC50 in the assay with Anopheles gambiae [1] stood at 74 µg/mL (≈ 352 µM); in the assay with Anopheles gambiae [2], 79 µg/mL (≈ 376 µM).

As for `CCC(C)c1cc(=O)n(C(=O)N(C)C)o1` (stereo not drawn), the LC50 in the assay with Anopheles gambiae [1] is 129 µg/mL (≈ 608 µM); with Anopheles gambiae [2] it was 63 µg/mL (≈ 297 µM).

Turning to `CN(C)C(=O)n1oc(C2CCCC2)cc1=O`, the LC50 was found to be 118 µg/mL (≈ 526 µM) in the assay with Anopheles gambiae [1] and 105 µg/mL (≈ 468 µM) with Anopheles gambiae [2].

`CCCC(C)c1cc(=O)n(C(=O)N(C)C)o1` (stereo not drawn): the LC50 in the assay with Anopheles gambiae [1] came out at 75 µg/mL (≈ 331 µM); in the assay with Anopheles gambiae [2] it was 153 µg/mL (≈ 676 µM).

Take `CCC(CC)c1cc(=O)n(C(=O)N(C)C)o1`: the LC50 in the assay with Anopheles gambiae [1] was 40 µg/mL (≈ 177 µM); in the assay on Anopheles gambiae [2], 38 µg/mL (≈ 168 µM).

Regarding `CC(C)Cc1cc(=O)n(C(=O)N(C)C)o1`, in the assay with Anopheles gambiae [7], the mortality at 200 µg/mL worked out at 25%. Also, the LC50 in the assay with Anopheles gambiae [2] turned out to be 201 µg/mL (≈ 947 µM). Further, the Ki is 0.55 in assay [4], 252 in assay [5] and 30.9 at Acetylcholinesterase.

As to `CCC(C)Cc1cc(=O)n(C(=O)N(C)C)o1` (stereo not drawn), in the assay with Anopheles gambiae [3], the mortality at 1000 µg/mL was found to be 0%.

Regarding `CN(C)C(=O)n1oc(CC(C)(C)C)cc1=O`, the mortality at 1000 µg/mL in the assay with Anopheles gambiae [3] worked out at 80%.

As for `CC(C)CCc1cc(=O)n(C(=O)N(C)C)o1`, the LC50 is 68 µg/mL (≈ 301 µM) in the assay with Anopheles gambiae [1] and 73 µg/mL (≈ 323 µM) in the assay with Anopheles gambiae [2]. In addition, the Ki in assay [4] came out at 0.4; in assay [5] it was 266; at Acetylcholinesterase, 80.9.

On to `CN(C)C(=O)n1oc(CCC2CC2)cc1=O`, for which the LC50 is 144 µg/mL (≈ 642 µM) in the assay on Anopheles gambiae [1] and 133 µg/mL (≈ 593 µM) in the assay on Anopheles gambiae [2].

Take `CN(C)C(=O)n1oc(CCC2CCC2)cc1=O`: the mortality at 1000 µg/mL with Anopheles gambiae [3] was 30%.

Take `CN(C)C(=O)n1oc(CCC2CCCC2)cc1=O`: in the assay with Anopheles gambiae [3], the mortality at 1000 µg/mL is 0%.

With `CCCC(C)c1cc(=O)n(C(=O)N2CCC2)o1` (stereo not drawn), the mortality at 1000 µg/mL in the assay with Anopheles gambiae [3] amounted to 78%.

In the case of `CCCC(C)c1cc(=O)n(C(=O)N(C)CC)o1` (stereo not drawn), the figures for the LC50 with Anopheles gambiae [1] and in the assay on Anopheles gambiae [2] were 614 µg/mL (≈ 2560 µM) and 400 µg/mL (≈ 1660 µM), respectively.

Take `CCCC(C)c1cc(=O)n(C(=O)N(CC)CC)o1` (stereo not drawn): in the assay on Anopheles gambiae [3], the mortality at 1000 µg/mL was 15%.

`CCCC(C)c1cc(=O)n(C(=O)N2CCCC2)o1` (stereo not drawn): the mortality at 1000 µg/mL with Anopheles gambiae [3] was 77%.

In the case of `CCCC(C)c1cc(=O)n(C(=O)N2CCOCC2)o1` (stereo not drawn), the mortality at 1000 µg/mL in the assay on Anopheles gambiae [3] was 45%.

Turning to `CN(C)C(=O)Oc1cc(C2CC2)on1`, the mortality at 1000 µg/mL with Anopheles gambiae [3] stood at 0%.

For the compound `CC(C)c1cc(OC(=O)N(C)C)no1`, the values for the 50% lethal concentration (LC50) with Anopheles gambiae [1] and in the assay on Anopheles gambiae [2] were 116 µg/mL (≈ 585 µM) and 84 µg/mL (≈ 424 µM), respectively.

On to `CN(C)C(=O)Oc1cc(C2CCC2)on1`, for which the values for the LC50 in the assay with Anopheles gambiae [1] and in the assay with Anopheles gambiae [2] were 392 µg/mL (≈ 1860 µM) and 349 µg/mL (≈ 1660 µM), respectively.

In the case of `CCC(C)c1cc(OC(=O)N(C)C)no1` (stereo not drawn), the LC50 in the assay on Anopheles gambiae [1] is 58 µg/mL (≈ 273 µM); in the assay with Anopheles gambiae [2], 41 µg/mL (≈ 193 µM).

Consider `CN(C)C(=O)Oc1cc(C2CCCC2)on1`, for which the mortality at 1000 µg/mL with Anopheles gambiae [3] worked out at 60%.

With `CCCC(C)c1cc(OC(=O)N(C)C)no1` (stereo not drawn), the LC50 in the assay on Anopheles gambiae [1] is 296 µg/mL (≈ 1310 µM); in the assay on Anopheles gambiae [2], 234 µg/mL (≈ 1030 µM). Besides, the Ki in assay [4] is given as 30.6; in assay [5] it was 416; on Acetylcholinesterase, 50.9.

For `CCC(CC)c1cc(OC(=O)N(C)C)no1`, the mortality at 1000 µg/mL with Anopheles gambiae [3] was determined as 70%.

`CCCCC(CC)c1cc(OC(=O)N(C)C)no1` (stereo not drawn): in the assay with Anopheles gambiae [3], the mortality at 1000 µg/mL is 0%.

For `CC(C)Cc1cc(OC(=O)N(C)C)no1`, the median lethal concentration (LC50) stood at 151 µg/mL (≈ 711 µM) in the assay on Anopheles gambiae [1] and 253 µg/mL (≈ 1190 µM) in the assay on Anopheles gambiae [2].

As for `CCC(C)Cc1cc(OC(=O)N(C)C)no1` (stereo not drawn), in the assay on Anopheles gambiae [3], the mortality at 1000 µg/mL worked out at 30%.

With `CN(C)C(=O)Oc1cc(CC(C)(C)C)on1`, the Ki in assay [4] was 0.05; in assay [5], 0.12; on Acetylcholinesterase it was 0.44. Moreover, the mortality at 1000 µg/mL with Anopheles gambiae [3] stood at 0%.

For the compound `CC(C)CCc1cc(OC(=O)N(C)C)no1`, the LC50 worked out at 429 µg/mL (≈ 1900 µM) with Anopheles gambiae [1] and 415 µg/mL (≈ 1830 µM) in the assay with Anopheles gambiae [2].

Take `CN(C)C(=O)Oc1cc(CCC2CC2)on1`: the LC50 with Anopheles gambiae [1] worked out at 198 µg/mL (≈ 883 µM); in the assay with Anopheles gambiae [2], 191 µg/mL (≈ 852 µM).

Consider `CN(C)C(=O)Oc1cc(CCC2CCC2)on1`, for which, in the assay on Anopheles gambiae [3], the mortality at 1000 µg/mL is 40%.

Consider `CN(C)C(=O)Oc1cc(CCC2CCCC2)on1`, for which the LC50 in the assay with Anopheles gambiae [2] was found to be 674 µg/mL (≈ 2670 µM). In addition, the Ki stood at 0.12 in assay [4], 0.6 in assay [5] and 13.1 at Acetylcholinesterase.

For `CCCC(C)c1cc(OC(=O)N(C)CC)no1` (stereo not drawn), the figures for the LC50 in the assay with Anopheles gambiae [1] and with Anopheles gambiae [2] were 574 µg/mL (≈ 2390 µM) and 410 µg/mL (≈ 1710 µM), respectively.

As to `CCCC(C)c1cc(OC(=O)N2CCCC2)no1` (stereo not drawn), the mortality at 1000 µg/mL with Anopheles gambiae [3] was determined as 0%.

Take `CCCC(C)c1cc(OC(=O)N2CCOCC2)no1` (stereo not drawn): in the assay on Anopheles gambiae [3], the mortality at 1000 µg/mL was determined as 10%.

Consider `CNC(=O)O/N=C/C(C)(C)SC` [ALDICARB], for which the LC50 in the assay with Anopheles gambiae [1] came out at 32 µg/mL (≈ 168 µM); in the assay with Anopheles gambiae [2], 70 µg/mL (≈ 368 µM).

`CNC(=O)Oc1cccc2c1OC(C)(C)O2` [BENDIOCARB]: the LC50 with Anopheles gambiae [1] is above 5000 µg/mL; in the assay with Anopheles gambiae [2] it was 16 µg/mL (≈ 71.7 µM).

With `CNC(=O)Oc1cccc2c1OC(C)(C)C2` [CARBOFURAN], the LC50 was above 5000 µg/mL in the assay with Anopheles gambiae [1] and 16 µg/mL (≈ 72.3 µM) with Anopheles gambiae [2].

As to `CNC(=O)Oc1ccccc1OC(C)C` [PROPOXUR], the LC50 in the assay with Anopheles gambiae [1] was above 5000 µg/mL; in the assay on Anopheles gambiae [2], 39 µg/mL (≈ 186 µM).
